Test results from ChEMBL document CHEMBL1147812 (J Med Chem, 2006).

Target: Neuronal acetylcholine receptor; alpha4/beta2 (Rattus norvegicus, UniProt P09483+P12390)
Test: Inhibition of [3H]cytisine binding to alpha4beta2 nACHR in Wistar rat cerebral cortical membrane
Outline: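 Male Wistar rat (150-250 g) cerebral cortex homogenized at 0-4 °C in 50 mM Tris HCl pH 7.4 with 120 mM NaCl, 5 mM KCl, 1 mM MgCl₂, 2.5 mM CaCl₂, then washed twice by centrifugation at 27 000g. Membranes incubated with test drug and 1 nM ³H-cytisine (final) for 90 min at 2 °C. Nonspecific binding defined with 100 µM (-)-nicotine. Bound label collected on GF/C filters and counted by liquid scintillation.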

Sequence of Neuronal acetylcholine receptor; alpha4/beta2 (P09483 whole entry): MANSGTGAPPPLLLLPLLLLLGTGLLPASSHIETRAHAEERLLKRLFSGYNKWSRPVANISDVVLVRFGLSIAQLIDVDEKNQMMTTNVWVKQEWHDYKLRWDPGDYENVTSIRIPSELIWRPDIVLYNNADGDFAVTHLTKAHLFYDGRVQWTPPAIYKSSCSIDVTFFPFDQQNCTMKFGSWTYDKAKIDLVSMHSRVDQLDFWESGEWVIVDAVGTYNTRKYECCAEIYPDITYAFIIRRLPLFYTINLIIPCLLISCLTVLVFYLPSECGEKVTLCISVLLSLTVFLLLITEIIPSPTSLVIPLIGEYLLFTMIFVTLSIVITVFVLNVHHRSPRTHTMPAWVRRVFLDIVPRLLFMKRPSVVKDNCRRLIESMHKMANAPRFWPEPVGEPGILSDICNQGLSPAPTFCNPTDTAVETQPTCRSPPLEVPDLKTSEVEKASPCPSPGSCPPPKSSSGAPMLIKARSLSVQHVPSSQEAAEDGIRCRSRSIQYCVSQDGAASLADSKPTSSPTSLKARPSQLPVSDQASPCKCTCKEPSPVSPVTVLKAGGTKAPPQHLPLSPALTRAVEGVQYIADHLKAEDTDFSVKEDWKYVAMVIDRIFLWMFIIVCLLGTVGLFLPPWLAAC
Sequence of Neuronal acetylcholine receptor; alpha4/beta2 (P12390 whole entry): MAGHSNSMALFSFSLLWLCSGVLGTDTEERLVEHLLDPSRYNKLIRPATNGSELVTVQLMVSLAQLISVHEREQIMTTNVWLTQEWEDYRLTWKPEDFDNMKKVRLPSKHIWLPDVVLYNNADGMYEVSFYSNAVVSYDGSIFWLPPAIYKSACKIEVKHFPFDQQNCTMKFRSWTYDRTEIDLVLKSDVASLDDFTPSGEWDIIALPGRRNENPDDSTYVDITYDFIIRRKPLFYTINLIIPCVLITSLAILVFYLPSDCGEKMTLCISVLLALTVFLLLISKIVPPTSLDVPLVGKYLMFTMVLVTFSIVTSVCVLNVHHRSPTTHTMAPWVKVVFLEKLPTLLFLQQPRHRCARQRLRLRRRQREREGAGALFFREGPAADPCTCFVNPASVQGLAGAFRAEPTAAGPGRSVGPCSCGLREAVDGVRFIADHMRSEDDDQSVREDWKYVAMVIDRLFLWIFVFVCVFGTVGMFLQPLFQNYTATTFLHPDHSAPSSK

SMILES	IC50 [nM]
Brc1ccc(N2CCNCC2)cn1	180
C/C=C\Oc1cncc(N2CCCNCC2)c1	1.3
CCOc1cncc(N2CCC3CCC(C2)N3)c1 (racemic)	6.5
c1ncc(N2CCCNCC2)cc1C1CC1	5.8
COc1cncc(N2C3CCNCC2CC3)c1 (racemic)	10
Clc1cc(N2CCCNCC2)cnc1Br	1.4
Brc1cncc(N2CCCNCCC2)c1	2.8
C=COc1cc(N2CCCNCCC2)cnc1Br	0.38
Clc1cncc(OC2CCCNC2)c1 (racemic)	240
COc1cncc(N2CCNCC2)c1	500
Clc1ncc(N2CCCNCC2)cc1Br	1.4
C#Cc1cncc(N2CCNCC2)c1	110
C=COc1cncc(N2CCNCC2)c1	190
Clc1cncc(N2CCCNCCC2)c1	2
Clc1ncc(N2CCNCC2)cc1Br	230
Brc1ccc(N2CCCNCCC2)cn1	0.45
c1cncc(N2CCCNCCC2)c1	0.9
C=COc1cc(N2CCCNCC2)cnc1Br	0.64
C/C=C\Oc1cncc(N2CCC3CCC(C2)N3)c1 (racemic)	1.9
C/C=C\Oc1cncc(N2C3CCNCC2CC3)c1 (racemic)	3.1
Oc1cc(N2CCCNCC2)cnc1I	22
Cc1ncc(N2CCNCC2)cc1Cl	520
